Experiment [1] addresses Mitogen-activated protein kinase kinase kinase kinase 1 (Homo sapiens) (UniProt Q92918). Nature of the experiment: Inhibition of human recombinant HPK1 at 15 nM in presence of ATP by radiometric assay relative to control.
The target in experiment [2] is T1, Serine/threonine-protein kinase DCLK3 (Homo sapiens) (UniProt Q9C098).
T1 sequence (whole entry): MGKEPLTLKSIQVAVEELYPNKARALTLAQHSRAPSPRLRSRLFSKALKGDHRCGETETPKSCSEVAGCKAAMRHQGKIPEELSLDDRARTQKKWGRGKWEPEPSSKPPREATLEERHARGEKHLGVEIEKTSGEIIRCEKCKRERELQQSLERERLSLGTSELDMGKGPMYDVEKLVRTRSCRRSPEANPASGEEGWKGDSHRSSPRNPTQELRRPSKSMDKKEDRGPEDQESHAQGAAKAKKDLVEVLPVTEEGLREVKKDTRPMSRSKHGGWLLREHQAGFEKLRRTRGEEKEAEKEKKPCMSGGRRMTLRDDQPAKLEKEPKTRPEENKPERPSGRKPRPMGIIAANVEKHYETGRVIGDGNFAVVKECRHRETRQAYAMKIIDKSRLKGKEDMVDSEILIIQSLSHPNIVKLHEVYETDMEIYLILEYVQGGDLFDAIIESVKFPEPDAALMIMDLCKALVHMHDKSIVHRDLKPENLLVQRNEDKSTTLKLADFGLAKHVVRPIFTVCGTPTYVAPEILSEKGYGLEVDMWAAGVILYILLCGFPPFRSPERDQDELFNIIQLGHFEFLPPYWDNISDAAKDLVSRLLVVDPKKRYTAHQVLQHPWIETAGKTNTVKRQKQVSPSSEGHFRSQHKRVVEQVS
Description: Inhibition of human recombinant DCAMKL3 at 15 nM related to control ULK1.

Experiment [3] addresses Rho-associated protein kinase 2 (Homo sapiens) (UniProt O75116). Description: Inhibition of human recombinant ROCK2 at 15 nM related to control ULK1.
Experiment [4] addresses Serine/threonine-protein kinase MARK2 (Homo sapiens) (UniProt Q7KZI7). Description: Inhibition of human recombinant MARK2 at 15 nM related to control ULK1.
Experiment [5] deals with RAC-beta serine/threonine-protein kinase (Homo sapiens) (UniProt P31751). Nature of the experiment: Inhibition of human recombinant AKT2 at 40 nM in presence of ATP by radiometric assay relative to control. The procedure, abridged:
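Panel of 327 recombinant human kinases in radiometric activity assays, each screened in duplicate at a single inhibitor concentration; percent activity remaining relative to vehicle control, percent inhibition taken as 100 minus activity remaining.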

The target of experiment [6] is T2, Serine/threonine-protein kinase Nek3 (Homo sapiens) (UniProt P51956).
T2 sequence (whole entry): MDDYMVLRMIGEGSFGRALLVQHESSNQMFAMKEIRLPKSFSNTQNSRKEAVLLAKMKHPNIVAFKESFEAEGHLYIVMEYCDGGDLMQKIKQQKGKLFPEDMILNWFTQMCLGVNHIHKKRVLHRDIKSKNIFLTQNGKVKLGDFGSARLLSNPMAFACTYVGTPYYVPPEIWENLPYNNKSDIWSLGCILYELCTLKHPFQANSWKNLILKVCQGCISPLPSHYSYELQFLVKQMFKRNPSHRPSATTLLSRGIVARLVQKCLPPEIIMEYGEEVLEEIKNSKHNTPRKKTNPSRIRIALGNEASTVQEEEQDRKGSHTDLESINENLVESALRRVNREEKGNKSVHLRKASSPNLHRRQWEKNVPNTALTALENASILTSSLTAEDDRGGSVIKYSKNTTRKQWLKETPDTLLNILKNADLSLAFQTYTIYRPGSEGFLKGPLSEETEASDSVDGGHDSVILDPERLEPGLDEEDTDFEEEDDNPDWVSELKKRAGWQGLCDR
Nature of the experiment: Inhibition of human recombinant NEK3 at 500 nM in presence of ATP by radiometric assay relative to control.

In experiment [7] the target is Receptor tyrosine-protein kinase erbB-4 (Homo sapiens) (UniProt Q15303). Description: Inhibition of human recombinant ErbB4 at 500 nM related to control ULK1.
Experiment [8] has as its target [Pyruvate dehydrogenase (acetyl-transferring)] kinase isozyme 4, mitochondrial (Homo sapiens) (UniProt Q16654). Nature of the experiment: Inhibition of human recombinant PDHK4 at 500 nM related to control ULK1.
In experiment [9] the target is T3, Serine/threonine-protein kinase Nek1 (Homo sapiens) (UniProt Q96PY6).
T3 sequence (whole entry): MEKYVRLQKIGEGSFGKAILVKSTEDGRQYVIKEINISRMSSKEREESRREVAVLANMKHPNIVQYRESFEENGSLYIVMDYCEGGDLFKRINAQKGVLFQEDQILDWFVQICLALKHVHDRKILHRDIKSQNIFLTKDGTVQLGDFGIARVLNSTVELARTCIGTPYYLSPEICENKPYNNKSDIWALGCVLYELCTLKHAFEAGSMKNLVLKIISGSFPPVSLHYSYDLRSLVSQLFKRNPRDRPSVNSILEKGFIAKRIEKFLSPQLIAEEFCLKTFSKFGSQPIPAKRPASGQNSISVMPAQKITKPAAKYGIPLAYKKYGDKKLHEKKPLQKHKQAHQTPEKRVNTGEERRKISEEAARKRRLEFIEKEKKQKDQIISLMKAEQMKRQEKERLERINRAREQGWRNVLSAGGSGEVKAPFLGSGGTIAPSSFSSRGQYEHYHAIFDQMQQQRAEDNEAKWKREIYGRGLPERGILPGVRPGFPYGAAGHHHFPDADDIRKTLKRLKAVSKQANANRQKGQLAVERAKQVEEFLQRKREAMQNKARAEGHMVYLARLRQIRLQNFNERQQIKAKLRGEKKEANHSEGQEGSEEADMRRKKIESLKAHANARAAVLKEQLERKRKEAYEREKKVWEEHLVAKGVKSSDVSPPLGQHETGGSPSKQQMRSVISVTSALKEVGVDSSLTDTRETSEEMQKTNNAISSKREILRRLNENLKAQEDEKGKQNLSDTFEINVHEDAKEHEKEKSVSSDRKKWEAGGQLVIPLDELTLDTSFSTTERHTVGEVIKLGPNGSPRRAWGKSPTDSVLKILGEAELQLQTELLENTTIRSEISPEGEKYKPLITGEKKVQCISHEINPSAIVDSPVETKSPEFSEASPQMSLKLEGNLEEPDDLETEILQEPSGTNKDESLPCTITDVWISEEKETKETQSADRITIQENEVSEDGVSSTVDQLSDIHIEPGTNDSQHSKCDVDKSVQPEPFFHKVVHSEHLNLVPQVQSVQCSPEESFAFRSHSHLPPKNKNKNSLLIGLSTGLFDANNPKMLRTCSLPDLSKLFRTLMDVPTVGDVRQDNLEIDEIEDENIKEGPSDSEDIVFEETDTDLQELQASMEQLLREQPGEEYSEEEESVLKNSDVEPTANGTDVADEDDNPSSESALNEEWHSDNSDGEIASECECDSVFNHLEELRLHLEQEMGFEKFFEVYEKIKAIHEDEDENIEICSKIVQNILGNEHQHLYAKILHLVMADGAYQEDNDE
Nature of the experiment: Inhibition of human recombinant NEK1 at 500 nM related to control ULK1.

The structures appear in SMILES notation.

Sequence of Mitogen-activated protein kinase kinase kinase kinase 1 (Homo sapiens) (Q92918 whole entry, looked up): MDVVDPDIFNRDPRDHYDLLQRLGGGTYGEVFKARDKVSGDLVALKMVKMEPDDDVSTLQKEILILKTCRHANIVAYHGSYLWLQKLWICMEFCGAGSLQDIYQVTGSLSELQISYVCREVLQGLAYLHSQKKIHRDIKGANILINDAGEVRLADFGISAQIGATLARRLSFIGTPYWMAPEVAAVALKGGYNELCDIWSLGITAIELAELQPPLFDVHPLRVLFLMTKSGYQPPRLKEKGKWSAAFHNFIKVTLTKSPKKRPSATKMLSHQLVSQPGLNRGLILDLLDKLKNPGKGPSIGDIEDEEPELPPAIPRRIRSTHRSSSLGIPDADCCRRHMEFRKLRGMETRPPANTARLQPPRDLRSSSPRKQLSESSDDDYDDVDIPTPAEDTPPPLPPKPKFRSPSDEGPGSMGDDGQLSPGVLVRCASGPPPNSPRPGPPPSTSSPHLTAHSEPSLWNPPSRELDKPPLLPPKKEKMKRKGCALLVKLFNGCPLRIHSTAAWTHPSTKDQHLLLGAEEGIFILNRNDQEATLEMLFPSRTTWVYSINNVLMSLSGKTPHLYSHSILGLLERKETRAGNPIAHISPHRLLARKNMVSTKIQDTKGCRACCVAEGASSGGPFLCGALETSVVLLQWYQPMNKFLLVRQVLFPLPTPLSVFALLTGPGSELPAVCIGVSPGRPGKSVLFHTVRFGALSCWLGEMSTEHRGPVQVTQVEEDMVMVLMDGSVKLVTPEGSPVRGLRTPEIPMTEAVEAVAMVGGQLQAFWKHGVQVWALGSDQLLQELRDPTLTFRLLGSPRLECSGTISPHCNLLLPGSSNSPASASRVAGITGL
Sequence of Rho-associated protein kinase 2 (Homo sapiens) (O75116 whole entry, looked up): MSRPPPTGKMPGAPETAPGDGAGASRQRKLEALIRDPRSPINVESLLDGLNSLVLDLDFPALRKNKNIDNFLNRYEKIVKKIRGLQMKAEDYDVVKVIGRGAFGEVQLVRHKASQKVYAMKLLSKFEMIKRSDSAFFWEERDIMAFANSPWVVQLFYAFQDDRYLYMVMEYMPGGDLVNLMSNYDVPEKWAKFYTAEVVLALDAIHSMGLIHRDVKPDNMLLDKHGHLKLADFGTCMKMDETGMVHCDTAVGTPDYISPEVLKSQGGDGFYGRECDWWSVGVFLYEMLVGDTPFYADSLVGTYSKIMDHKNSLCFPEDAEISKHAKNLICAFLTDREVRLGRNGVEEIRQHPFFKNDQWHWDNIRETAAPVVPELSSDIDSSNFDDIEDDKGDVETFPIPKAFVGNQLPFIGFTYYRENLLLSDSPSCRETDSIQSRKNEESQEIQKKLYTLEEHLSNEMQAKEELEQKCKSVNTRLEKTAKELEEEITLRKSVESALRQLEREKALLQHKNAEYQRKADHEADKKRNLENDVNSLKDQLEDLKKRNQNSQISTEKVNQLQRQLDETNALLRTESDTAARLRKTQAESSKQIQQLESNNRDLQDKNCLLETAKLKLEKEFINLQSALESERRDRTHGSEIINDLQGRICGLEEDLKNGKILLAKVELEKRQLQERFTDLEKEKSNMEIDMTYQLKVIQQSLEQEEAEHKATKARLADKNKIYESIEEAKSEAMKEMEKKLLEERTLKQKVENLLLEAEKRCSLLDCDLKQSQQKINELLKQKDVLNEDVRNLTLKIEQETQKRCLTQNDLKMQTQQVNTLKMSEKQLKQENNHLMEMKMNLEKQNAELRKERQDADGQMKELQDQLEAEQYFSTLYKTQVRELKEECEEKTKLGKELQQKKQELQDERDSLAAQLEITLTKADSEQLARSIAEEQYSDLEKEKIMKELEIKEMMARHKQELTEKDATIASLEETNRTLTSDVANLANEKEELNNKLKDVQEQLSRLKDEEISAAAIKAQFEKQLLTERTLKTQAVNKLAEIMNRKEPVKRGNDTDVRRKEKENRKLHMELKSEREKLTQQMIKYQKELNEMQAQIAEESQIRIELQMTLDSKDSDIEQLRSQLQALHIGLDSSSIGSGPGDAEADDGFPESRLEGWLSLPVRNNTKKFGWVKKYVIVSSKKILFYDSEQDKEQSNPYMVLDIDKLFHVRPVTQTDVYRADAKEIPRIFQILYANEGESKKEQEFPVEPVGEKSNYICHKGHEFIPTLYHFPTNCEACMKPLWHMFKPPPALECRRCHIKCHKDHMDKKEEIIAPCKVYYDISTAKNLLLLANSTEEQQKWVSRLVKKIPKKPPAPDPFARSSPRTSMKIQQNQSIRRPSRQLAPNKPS
Sequence of Serine/threonine-protein kinase MARK2 (Homo sapiens) (Q7KZI7 whole entry): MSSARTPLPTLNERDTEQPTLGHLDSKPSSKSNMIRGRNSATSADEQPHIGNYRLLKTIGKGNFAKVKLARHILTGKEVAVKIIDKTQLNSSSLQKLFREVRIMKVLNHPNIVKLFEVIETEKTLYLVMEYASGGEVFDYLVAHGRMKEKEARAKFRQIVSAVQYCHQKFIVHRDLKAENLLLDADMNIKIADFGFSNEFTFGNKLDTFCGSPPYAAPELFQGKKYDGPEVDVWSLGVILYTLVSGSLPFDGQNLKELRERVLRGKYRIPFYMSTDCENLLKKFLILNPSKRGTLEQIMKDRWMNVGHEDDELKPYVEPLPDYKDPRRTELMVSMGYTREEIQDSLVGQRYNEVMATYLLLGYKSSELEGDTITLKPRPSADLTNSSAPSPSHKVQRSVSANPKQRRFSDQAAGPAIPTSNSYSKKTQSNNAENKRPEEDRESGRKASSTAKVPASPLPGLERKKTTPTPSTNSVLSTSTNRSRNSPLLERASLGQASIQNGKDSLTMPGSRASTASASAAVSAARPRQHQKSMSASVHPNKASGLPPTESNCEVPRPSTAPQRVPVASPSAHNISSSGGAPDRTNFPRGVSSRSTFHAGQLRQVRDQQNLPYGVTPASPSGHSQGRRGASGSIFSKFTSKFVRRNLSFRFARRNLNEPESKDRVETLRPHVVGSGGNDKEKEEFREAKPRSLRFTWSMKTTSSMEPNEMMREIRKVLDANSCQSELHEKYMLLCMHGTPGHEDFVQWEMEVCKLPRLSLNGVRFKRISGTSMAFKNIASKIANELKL
Sequence of [Pyruvate dehydrogenase (acetyl-transferring)] kinase isozyme 4, mitochondrial (Homo sapiens) (Q16654 whole entry, looked up): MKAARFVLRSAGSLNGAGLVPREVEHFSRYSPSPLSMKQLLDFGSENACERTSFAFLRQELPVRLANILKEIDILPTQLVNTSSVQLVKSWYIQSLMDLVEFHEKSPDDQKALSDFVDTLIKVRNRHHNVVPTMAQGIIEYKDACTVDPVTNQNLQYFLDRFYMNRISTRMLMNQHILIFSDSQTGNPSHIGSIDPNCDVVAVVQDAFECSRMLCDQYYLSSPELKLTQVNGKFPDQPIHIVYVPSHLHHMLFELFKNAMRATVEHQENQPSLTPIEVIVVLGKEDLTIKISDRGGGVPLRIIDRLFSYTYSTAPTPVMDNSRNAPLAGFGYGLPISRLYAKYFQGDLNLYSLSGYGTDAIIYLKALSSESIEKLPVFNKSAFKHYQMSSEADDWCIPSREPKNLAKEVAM
Sequence of RAC-beta serine/threonine-protein kinase (Homo sapiens) (P31751 whole entry): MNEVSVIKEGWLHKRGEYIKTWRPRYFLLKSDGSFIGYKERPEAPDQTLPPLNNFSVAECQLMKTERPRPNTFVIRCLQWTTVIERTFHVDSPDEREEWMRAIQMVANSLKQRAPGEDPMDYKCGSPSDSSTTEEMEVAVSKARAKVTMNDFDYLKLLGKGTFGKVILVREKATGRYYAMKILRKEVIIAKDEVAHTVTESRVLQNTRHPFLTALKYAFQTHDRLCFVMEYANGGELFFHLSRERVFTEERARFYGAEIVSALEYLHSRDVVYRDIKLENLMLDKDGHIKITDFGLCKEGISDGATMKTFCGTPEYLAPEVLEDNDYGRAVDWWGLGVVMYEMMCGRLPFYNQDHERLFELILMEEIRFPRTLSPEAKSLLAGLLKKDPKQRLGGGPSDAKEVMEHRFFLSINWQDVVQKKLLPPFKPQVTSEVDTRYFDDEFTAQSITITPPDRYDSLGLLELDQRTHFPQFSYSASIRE

For `CC(C)[C@H](NC(=O)c1cc(-c2cnn3cc(-c4ccc(OCCN5CCCCC5)cc4)cnc23)cs1)C(F)(F)F`, the inhibition – broadly, the change of the read-out against control, counted positive when it falls – in [1] stood at 0%. For the same compound, the fold change (FC) in experiment [2] worked out at 0.4; in experiment [3], 0; in experiment [4] it was 0.53.
Turning to `O=C(N[C@@H](C1CC1)C(F)(F)F)c1cc(-c2cnn3cc(-c4ccc(F)cc4)cnc23)cs1`, the inhibition in [5] turned out to be 10%.
As to `CNC(=O)c1ccccc1Oc1nc(Nc2cc(OC)c(OC)c(OC)c2)ncc1Br`, the inhibition in experiment [6] came out at 7%. Moreover, the values for the fold change (FC) in experiment [7], in [8] and in experiment [9] were 0, 0.07 and 0.11, respectively.

Values taken from ChEMBL document CHEMBL5653631, “A Potent and Selective ULK1 Inhibitor Suppresses Autophagy and Sensitizes Cancer Cells to Nutrient Stress” (iScience, 2018).
